Experimental data published in ChEMBL document CHEMBL1152588, “New potent P-glycoprotein modulators with the cucurbitane scaffold and their synergistic interaction with doxorubicin on resistant cancer cells” (Bioorg Med Chem, 2009).

How the values were obtained:
L5178Y [1] = assay: Reversal of human MDR1-mediated multidrug resistance in mouse L5178Y cells expressing MDR1 assessed as mean fluorescence intensity of rhodamine-123 uptake after 10 mins by flow cytometry; format: functional
In short: (§1)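 Parental and MDR1-transfected L5178 cells at 2×10^6/mL in serum-free McCoy's 5A. Compound (0.5–20 µM; verapamil 22 µM as positive control) added 10 min at room temperature, then rhodamine 123 20 min at 37 °C. Cells washed twice, resuspended in PBS, flow cytometry on 10,000 cells (FSC, SSC, mean FL-1). FAR = (MDR treated/MDR control)/(parental treated/parental control); single representative experiment.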

L5178Y [2] = assay: Antiproliferative activity against mouse L5178Y cells after 72 hrs by MTT assay; format: functional; settings: read-out: ID50 (the source's name)
In short: (§2)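 L5178 mouse T-cell lymphoma cells, parental or transfected with human MDR1 via pHa MDR1/A retrovirus. Transfected cells were kept under 60 ng/mL colchicine. Cells grew in McCoy's 5A with 10% heat-inactivated horse serum at 37 °C, 5% CO2. 1×10^4 cells/well with rising compound concentrations, 72 h at 37 °C. MTT 4 h, SDS 10% overnight, OD 550 nm (ref 630 nm). % inhibition vs cell/medium controls; ID50 mean ± SD of three experiments.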

[3] = target: T1, ATP-dependent translocase ABCB1 (Homo sapiens, UniProt P08183); assay: Reversal of human MDR1-mediated multidrug resistance in mouse L5178Y cells expressing MDR1 assessed as mean fluorescence intensity of rhodamine-123 uptake at 20 uM after 10 mins by flow cytometry; format: cell-based; in short: as §1
[4] = target: T1, ATP-dependent translocase ABCB1; assay: Reversal of human MDR1-mediated multidrug resistance in mouse L5178Y cells expressing MDR1 assessed as fluorescence activity ratio at 2 uM after 10 mins by rhodamine-123 exclusion test; format: cell-based; in short: as §1
[5] = target: T1, ATP-dependent translocase ABCB1; assay: Reversal of human MDR1-mediated multidrug resistance in mouse L5178Y cells expressing MDR1 assessed as forward scatter count measured by cell size ratio at 2 uM after 10 mins by flow cytometry; format: cell-based; in short: as §1
L5178Y [6] = assay: Reversal of multidrug resistance in mouse L5178Y cells assessed as mean fluorescence intensity of rhodamine-123 uptake after 10 mins by flow cytometry; format: functional; in short: as §1
[7] = target: T1, ATP-dependent translocase ABCB1; assay: Reversal of human MDR1-mediated multidrug resistance in mouse L5178Y cells expressing MDR1 assessed as side scatter count measured by cell size ratio at 2 uM after 10 mins by flow cytometry; format: cell-based; in short: as §1
[8] = target: T1, ATP-dependent translocase ABCB1; assay: Reversal of human MDR1-mediated multidrug resistance in mouse L5178Y cells expressing MDR1 assessed as side scatter count measured by cell size ratio at 20 uM after 10 mins by flow cytometry; format: cell-based; in short: as §1
[9] = target: T1, ATP-dependent translocase ABCB1; assay: Reversal of human MDR1-mediated multidrug resistance in mouse L5178Y cells expressing MDR1 assessed as forward scatter count measured by cell size ratio at 20 uM after 10 mins by flow cytometry; format: cell-based; in short: as §1
[10] = target: T1, ATP-dependent translocase ABCB1; assay: Reversal of human MDR1-mediated multidrug resistance in mouse L5178Y cells expressing MDR1 assessed as fluorescence activity ratio at 20 uM after 10 mins by rhodamine-123 exclusion test; format: cell-based; in short: as §1
[11] = Octanol-water partition coefficient, log D of the compound; format: physicochemical
L5178Y [12] = assay: Antiproliferative activity against multidrug resistance mouse L5178Y cells expressing human MDR1 after 72 hrs by MTT assay; format: functional; settings: read-out: ID50 (the source's name); in short: as §2
[13] = target: T1, ATP-dependent translocase ABCB1; assay: Reversal of human MDR1-mediated multidrug resistance in mouse L5178Y cells expressing MDR1 assessed as mean fluorescence intensity of rhodamine-123 uptake at 2 uM after 10 mins by flow cytometry; format: cell-based; in short: as §1
L5178Y [14] = assay: Potentiation of doxorubicin-induced anticancer activity against mouse L5178Y cells expressing MDR1 assessed as fractional inhibitory concentration after 72 hrs by checkerboard microplate assay; format: functional
In short: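 Checkerboard combination on MDR1-transfected L5178 lymphoma cells: doxorubicin diluted along one plate axis, resistance modifier along the other; 5×10^4 cells/well; 72 h at 37 °C in CO2 incubator; growth read by MTT staining. FIC = ID50 in combination/ID50 alone for each agent; summed FIX <0.5 synergism, 0.51–1 additive, 1–2 indifferent, >2 antagonism.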

[15] = target: T1, ATP-dependent translocase ABCB1; assay: Reversal of human MDR1-mediated multidrug resistance in mouse L5178Y cells expressing MDR1 assessed as fluorescence activity ratio at 0.5 uM after 10 mins by rhodamine-123 exclusion test; format: cell-based; in short: as §1
[16] = target: T1, ATP-dependent translocase ABCB1; assay: Reversal of human MDR1-mediated multidrug resistance in mouse L5178Y cells expressing MDR1 assessed as side scatter count measured by cell size ratio at 0.5 uM after 10 mins by flow cytometry; format: cell-based; in short: as §1
[17] = target: T1, ATP-dependent translocase ABCB1; assay: Reversal of human MDR1-mediated multidrug resistance in mouse L5178Y cells expressing MDR1 assessed as mean fluorescence intensity of rhodamine-123 uptake at 0.5 uM after 10 mins by flow cytometry; format: cell-based; in short: as §1
[18] = target: T1, ATP-dependent translocase ABCB1; assay: Reversal of human MDR1-mediated multidrug resistance in mouse L5178Y cells expressing MDR1 assessed as forward scatter count measured by cell size ratio at 0.5 uM after 10 mins by flow cytometry; format: cell-based; in short: as §1
[19] = target: T1, ATP-dependent translocase ABCB1; assay: Reversal of human MDR1-mediated multidrug resistance in mouse L5178Y cells expressing MDR1 assessed as mean fluorescence intensity of rhodamine-123 uptake at 1 uM after 10 mins by flow cytometry; format: cell-based; in short: as §1
[20] = target: T1, ATP-dependent translocase ABCB1; assay: Reversal of human MDR1-mediated multidrug resistance in mouse L5178Y cells expressing MDR1 assessed as side scatter count measured by cell size ratio at 1 uM after 10 mins by flow cytometry; format: cell-based; in short: as §1
[21] = target: T1, ATP-dependent translocase ABCB1; assay: Reversal of human MDR1-mediated multidrug resistance in mouse L5178Y cells expressing MDR1 assessed as fluorescence activity ratio at 1 uM after 10 mins by rhodamine-123 exclusion test; format: cell-based; in short: as §1
[22] = target: T1, ATP-dependent translocase ABCB1; assay: Reversal of human MDR1-mediated multidrug resistance in mouse L5178Y cells expressing MDR1 assessed as forward scatter count measured by cell size ratio at 1 uM after 10 mins by flow cytometry; format: cell-based; in short: as §1
L5178Y [23] = assay: Reversal of human MDR1-mediated multidrug resistance in mouse L5178Y cells expressing MDR1 fluorescence activity ratio of rhodamine-123 uptake after 10 mins by flow cytometry

T1 sequence (P08183 whole entry): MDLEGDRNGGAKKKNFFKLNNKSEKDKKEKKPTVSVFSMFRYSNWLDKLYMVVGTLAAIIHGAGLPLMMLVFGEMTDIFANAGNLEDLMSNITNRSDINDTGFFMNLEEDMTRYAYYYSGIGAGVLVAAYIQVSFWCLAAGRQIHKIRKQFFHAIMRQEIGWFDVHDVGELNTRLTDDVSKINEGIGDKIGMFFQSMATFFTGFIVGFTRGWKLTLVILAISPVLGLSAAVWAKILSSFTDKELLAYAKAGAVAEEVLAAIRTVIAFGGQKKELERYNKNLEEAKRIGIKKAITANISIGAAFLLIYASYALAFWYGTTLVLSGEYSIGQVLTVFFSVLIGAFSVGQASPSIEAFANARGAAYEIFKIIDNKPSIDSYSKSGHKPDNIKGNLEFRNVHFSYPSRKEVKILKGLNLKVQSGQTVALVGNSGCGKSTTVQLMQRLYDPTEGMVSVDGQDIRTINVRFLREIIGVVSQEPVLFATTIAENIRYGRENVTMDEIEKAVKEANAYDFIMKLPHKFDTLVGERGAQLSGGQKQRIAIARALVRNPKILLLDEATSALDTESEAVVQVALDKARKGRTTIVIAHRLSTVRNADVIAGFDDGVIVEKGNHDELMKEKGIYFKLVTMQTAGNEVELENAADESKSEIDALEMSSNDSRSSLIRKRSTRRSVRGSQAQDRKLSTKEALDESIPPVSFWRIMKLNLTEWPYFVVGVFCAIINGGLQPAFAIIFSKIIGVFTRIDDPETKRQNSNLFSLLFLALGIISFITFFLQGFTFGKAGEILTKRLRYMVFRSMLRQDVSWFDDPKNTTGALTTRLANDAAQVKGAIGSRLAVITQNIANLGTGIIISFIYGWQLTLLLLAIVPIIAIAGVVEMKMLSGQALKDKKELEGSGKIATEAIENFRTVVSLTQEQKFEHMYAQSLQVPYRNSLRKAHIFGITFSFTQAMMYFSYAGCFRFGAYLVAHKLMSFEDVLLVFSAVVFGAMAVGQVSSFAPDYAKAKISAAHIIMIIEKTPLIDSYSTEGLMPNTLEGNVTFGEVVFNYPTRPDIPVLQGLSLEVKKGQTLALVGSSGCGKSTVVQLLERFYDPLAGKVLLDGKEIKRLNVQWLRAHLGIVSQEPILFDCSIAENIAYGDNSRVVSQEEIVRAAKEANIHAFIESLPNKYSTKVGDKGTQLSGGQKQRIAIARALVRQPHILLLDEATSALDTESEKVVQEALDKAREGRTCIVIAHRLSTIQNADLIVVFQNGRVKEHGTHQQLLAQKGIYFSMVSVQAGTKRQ

Compound | Activity (L5178Y [1]) | IC50 (L5178Y [2]) [µM] | Activity [3] | Activity [4] | Activity [5] | Activity (L5178Y [6]) | Activity [7] | Activity [8] | Activity [9] | Activity [10] | logD [11] | IC50 (L5178Y [12]) [µM] | Activity [13] | fractional inhibitory concentration index (FICI) (L5178Y [14]) | further results
C[C@H](C/C=C/C(C)(C)O)[C@H]1CC[C@@]2(C)[C@@H]3[C@@H](O)C=C4[C@@H](CC[C@H](O)[C@]4(C)CO)[C@]3(C)CC[C@]12C [BALSAMINAGENIN A] | 10.6 | 19.5 | 579.8 | 1.07 | 441.8 | 959.5 | 261.2 | 257.6 | 447.4 | 44.3 | 5.2 | 25.9 | 13.95 |  | 
COC(C)(C)/C=C/C[C@@H](C)[C@H]1CC[C@@]2(C)[C@@H]3[C@@H](O)C=C4[C@@H](CC[C@H](O)[C@]4(C)CO)[C@]3(C)CC[C@]12C [BALSAMINAGENIN B] | 10.6 | 15.4 | 1365.1 | 5.98 | 428.7 | 959.5 | 261.1 | 238.6 | 454.4 | 104.2 | 5.8 | 16.8 | 78.4 | 0.18 | 
COC(C)(C)/C=C/C[C@@H](C)[C@H]1CC[C@@]2(C)[C@@H]3[C@@H](O[C@H]4O[C@@H](CO)[C@H](O)[C@H](O)[C@@H]4O)C=C4[C@@H](CC[C@H](O)C4(C)C)[C@]3(C)CC[C@]12C [BALSAMINOSIDE A] | 10.6 | 8.3 | 1171.1 | 1.45 | 429.6 | 959.5 | 253.8 | 249.7 | 441.6 | 89.4 | 5.3 | 20.8 | 19 | 0.37 | 
CO[C@H]1C=C2[C@@H](CC[C@H](O)C2(C)C)[C@]2(C)CC[C@]3(C)[C@@H]([C@H](C)C[C@@H](O)C=C(C)C)CC[C@@]3(C)[C@H]12 [KARAVELAGENIN C] | 9.5 | 6.3 | 399.5 | 42.1 | 468.8 | 1034.3 | 215.4 | 206.8 | 551.8 | 46 | 7.3 | 16.8 | 365.7 | 0.28 | Activity [15]: 1.5; Activity [16]: 215.3; Activity [17]: 12.7; Activity [18]: 456.4; Activity [19]: 130; Activity [20]: 217.8; Activity [21]: 15; Activity [22]: 460.7
CO[C@H]1C=C2[C@@H](CC[C@H](O)C2(C)C)[C@]2(C)CC[C@]3(C)[C@@H]([C@H](C)C[C@H](C=C(C)C)OC(C)=O)CC[C@@]3(C)[C@H]12 [KARAVOATE A] |  | 26 | 612.7 | 35.2 | 470.2 |  | 254.9 | 222.4 | 518.1 | 34.2 | 8 | 34.8 | 671.2 | 0.44 | 
CO[C@H]1C=C2[C@@H](CC[C@H](OC(C)=O)C2(C)C)[C@]2(C)CC[C@]3(C)[C@@H]([C@H](C)C[C@H](C=C(C)C)OC(C)=O)CC[C@@]3(C)[C@H]12 [KARAVOATE B] |  | 48.8 | 671.2 | 5.7 | 454.9 |  | 247 | 249.3 | 462.9 | 37.5 | 8.6 | 60.2 | 102.1 |  | 
CCC(=O)O[C@@H](C=C(C)C)C[C@@H](C)[C@H]1CC[C@@]2(C)[C@@H]3[C@@H](OC)C=C4[C@@H](CC[C@H](O)C4(C)C)[C@]3(C)CC[C@]12C [KARAVOATE C] |  | 41.4 | 726.8 | 1.7 | 466.3 |  | 249.9 | 242.5 | 481.3 | 40.6 | 8.3 | 43.5 | 30.3 |  | 
CCC(=O)O[C@H]1CC[C@@H]2C(=C[C@H](OC)[C@@H]3[C@@]2(C)CC[C@]2(C)[C@@H]([C@H](C)C[C@H](C=C(C)C)OC(=O)CC)CC[C@@]32C)C1(C)C [KARAVOATE D] |  | > 133 | 42.3 | 0.9 | 454 |  | 237.9 | 230.8 | 463.1 | 2.4 | 8.9 | > 133 | 16.2 |  | 
CCCC(=O)O[C@@H](C=C(C)C)C[C@@H](C)[C@H]1CC[C@@]2(C)[C@@H]3[C@@H](OC)C=C4[C@@H](CC[C@H](O)C4(C)C)[C@]3(C)CC[C@]12C [KARAVOATE E] |  | 51 | 388.7 | 1 | 448.7 |  | 235.9 | 236.3 | 461.9 | 21.7 | 8.7 | 73.8 | 18 |  | 
COc1ccc(CCN(C)CCCC(C#N)(c2ccc(OC)c(OC)c2)C(C)C)cc1OC (stereo unspecified) [VERAPAMIL] | 97.1 |  |  |  |  |  |  |  |  |  |  |  |  |  | FAR (L5178Y [23]): 7.4
